Test results from ChEMBL document CHEMBL5705905, “Pharmacological targeting of kinases MST1 and MST2 augments tissue repair and regeneration” (Sci Transl Med, 2016).
Activity calls are given as the source filed them. The calls are words filed in the database; no cut-off is given here.

How the values were obtained:
[1] = Apparent volume of distribution in male Sprague-Dawley rat at 5 mg/kg, iv measured for 24 hrs by LC-MS/MS analysis; assay type: ADME, organism-based; conditions: in vivo, read-out: Vz
Method in brief: (§1)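 Sprague-Dawley rats, single intravenous or oral dose. Parameters (half-life, AUC, bioavailability) reported in a supplementary table.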

[2] = molecular target: Phosphatidylinositol 4-phosphate 5-kinase type-1 alpha (Homo sapiens) (UniProt Q99755); assay: Inhibition of PIP5K1A (unknown origin) assessed as remaining activity at 1 uM by Kinome scan method relative to control
Phosphatidylinositol 4-phosphate 5-kinase type-1 alpha (Homo sapiens), sequence (Q99755 whole entry): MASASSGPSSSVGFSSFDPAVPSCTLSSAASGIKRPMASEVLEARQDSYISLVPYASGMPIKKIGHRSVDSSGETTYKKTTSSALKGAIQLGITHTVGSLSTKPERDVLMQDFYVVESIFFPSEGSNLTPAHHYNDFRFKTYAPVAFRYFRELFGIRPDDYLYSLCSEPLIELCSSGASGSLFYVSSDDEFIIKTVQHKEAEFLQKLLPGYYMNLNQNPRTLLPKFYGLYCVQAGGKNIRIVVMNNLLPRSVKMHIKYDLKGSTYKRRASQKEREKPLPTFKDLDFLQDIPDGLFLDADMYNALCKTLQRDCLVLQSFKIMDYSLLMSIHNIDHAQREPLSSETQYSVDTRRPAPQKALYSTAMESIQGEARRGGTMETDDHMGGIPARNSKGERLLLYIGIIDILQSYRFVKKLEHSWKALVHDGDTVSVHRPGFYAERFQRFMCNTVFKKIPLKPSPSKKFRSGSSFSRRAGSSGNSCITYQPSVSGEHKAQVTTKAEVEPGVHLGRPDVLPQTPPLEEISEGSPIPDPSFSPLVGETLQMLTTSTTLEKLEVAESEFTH

[3] = molecular target: Death-associated protein kinase 1 (Homo sapiens) (UniProt P53355); assay: Inhibition of DAPK1 (unknown origin) assessed as remaining activity at 1 uM by Kinome scan method relative to control
Method in brief: (§2)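 Active-site-dependent competition-binding profiling (KINOMEscan) at 1 μM against a 468-kinase panel; compound supplied from a 10 mM DMSO stock. Read-out is ctrl% = (test signal − positive control signal)/(negative control signal − positive control signal) × 100. DMSO is the negative control (100%) and a control compound the positive control (0%). Lower ctrl% means tighter binding.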

[4] = system: Receptor-type tyrosine-protein kinase FLT3 (Homo sapiens), P36888 [UNDEFINED MUTATION]; assay: Inhibition of FLT3 […]/D835V mutant (unknown origin) assessed as remaining activity at 1 uM by Kinome scan method relative to control
[5] = molecular target: cGMP-dependent protein kinase 1 (Homo sapiens) (UniProt Q13976); assay: Inhibition of PRKG1 (unknown origin) assessed as remaining activity at 1 uM by Kinome scan method relative to control
[6] = molecular target: T1, Serine/threonine-protein kinase 3 (Homo sapiens, UniProt Q13188); assay: Inhibition of Flag-tagged full-length MST2 (unknown origin) transfected in HEK293T cells assessed as MOB1a phosphorylation level incubated for 3 hrs by immunoblot analysis
T1 sequence (Q13188 whole entry): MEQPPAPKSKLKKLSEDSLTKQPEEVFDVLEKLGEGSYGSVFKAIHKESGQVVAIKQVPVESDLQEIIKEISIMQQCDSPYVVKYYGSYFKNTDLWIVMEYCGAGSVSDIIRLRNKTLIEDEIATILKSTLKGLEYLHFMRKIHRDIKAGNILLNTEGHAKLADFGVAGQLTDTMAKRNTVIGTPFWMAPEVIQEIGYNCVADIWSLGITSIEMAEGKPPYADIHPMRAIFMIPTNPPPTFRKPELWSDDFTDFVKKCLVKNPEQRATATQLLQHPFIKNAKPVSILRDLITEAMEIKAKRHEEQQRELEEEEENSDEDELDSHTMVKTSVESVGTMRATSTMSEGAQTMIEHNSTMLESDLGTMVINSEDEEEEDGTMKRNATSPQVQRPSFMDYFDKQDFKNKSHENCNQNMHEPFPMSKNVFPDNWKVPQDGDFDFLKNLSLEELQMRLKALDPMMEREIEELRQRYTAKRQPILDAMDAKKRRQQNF

[7] = molecular target: Mitogen-activated protein kinase 8 (Homo sapiens) (UniProt P45983); assay: Inhibition of JNK1 (unknown origin) assessed as remaining activity at 1 uM by Kinome scan method relative to control
[8] = molecular target: Serine/threonine-protein kinase PRP4 homolog (Homo sapiens) (UniProt Q13523); assay: Inhibition of PRP4 (unknown origin) assessed as remaining activity at 1 uM by Kinome scan method relative to control
[9] = molecular target: Platelet-derived growth factor receptor alpha (Homo sapiens) (UniProt P16234); assay: Inhibition of PDGFRalpha (unknown origin) assessed as remaining activity at 1 uM by Kinome scan method relative to control
Platelet-derived growth factor receptor alpha (Homo sapiens), sequence (P16234 whole entry): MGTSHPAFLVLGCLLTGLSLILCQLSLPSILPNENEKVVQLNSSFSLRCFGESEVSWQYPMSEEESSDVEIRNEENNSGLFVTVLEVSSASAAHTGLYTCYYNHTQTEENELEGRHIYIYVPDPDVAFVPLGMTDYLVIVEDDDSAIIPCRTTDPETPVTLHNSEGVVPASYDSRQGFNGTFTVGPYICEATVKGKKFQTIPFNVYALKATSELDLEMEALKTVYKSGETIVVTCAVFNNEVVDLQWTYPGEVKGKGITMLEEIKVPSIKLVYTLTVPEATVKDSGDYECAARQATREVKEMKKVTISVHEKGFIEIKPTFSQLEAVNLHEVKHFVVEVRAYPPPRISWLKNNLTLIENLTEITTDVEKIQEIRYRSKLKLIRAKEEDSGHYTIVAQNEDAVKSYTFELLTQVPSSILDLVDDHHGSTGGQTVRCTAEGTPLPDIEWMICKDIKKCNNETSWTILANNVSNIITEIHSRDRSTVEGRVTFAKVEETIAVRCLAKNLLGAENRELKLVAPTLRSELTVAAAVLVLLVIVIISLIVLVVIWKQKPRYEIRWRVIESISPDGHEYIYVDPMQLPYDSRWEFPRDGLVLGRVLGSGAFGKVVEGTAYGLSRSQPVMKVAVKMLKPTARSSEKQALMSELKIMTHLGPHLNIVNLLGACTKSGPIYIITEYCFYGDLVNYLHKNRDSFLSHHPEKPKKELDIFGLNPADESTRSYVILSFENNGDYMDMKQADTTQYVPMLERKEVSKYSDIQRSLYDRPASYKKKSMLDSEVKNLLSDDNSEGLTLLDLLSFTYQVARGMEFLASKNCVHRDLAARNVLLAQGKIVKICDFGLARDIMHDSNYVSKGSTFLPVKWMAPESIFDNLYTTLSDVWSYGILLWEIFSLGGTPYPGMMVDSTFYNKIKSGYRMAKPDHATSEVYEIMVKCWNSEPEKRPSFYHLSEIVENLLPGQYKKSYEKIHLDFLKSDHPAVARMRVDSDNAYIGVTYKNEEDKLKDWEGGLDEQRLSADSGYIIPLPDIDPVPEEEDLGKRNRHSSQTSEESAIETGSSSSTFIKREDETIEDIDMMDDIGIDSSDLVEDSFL
Method in brief: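 KINOMEscan active-site competition binding assay at 1 μM against 468 kinases. Ctrl% = (test − positive control)/(negative control DMSO − positive control) × 100; lower values mean tighter binding.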

[10] = molecular target: Cyclin-dependent kinase 8 (Homo sapiens) (UniProt P49336); assay: Inhibition of CDK8 (unknown origin) assessed as remaining activity at 1 uM by Kinome scan method relative to control; method in brief: as §2
Cyclin-dependent kinase 8 (Homo sapiens), sequence (P49336 whole entry): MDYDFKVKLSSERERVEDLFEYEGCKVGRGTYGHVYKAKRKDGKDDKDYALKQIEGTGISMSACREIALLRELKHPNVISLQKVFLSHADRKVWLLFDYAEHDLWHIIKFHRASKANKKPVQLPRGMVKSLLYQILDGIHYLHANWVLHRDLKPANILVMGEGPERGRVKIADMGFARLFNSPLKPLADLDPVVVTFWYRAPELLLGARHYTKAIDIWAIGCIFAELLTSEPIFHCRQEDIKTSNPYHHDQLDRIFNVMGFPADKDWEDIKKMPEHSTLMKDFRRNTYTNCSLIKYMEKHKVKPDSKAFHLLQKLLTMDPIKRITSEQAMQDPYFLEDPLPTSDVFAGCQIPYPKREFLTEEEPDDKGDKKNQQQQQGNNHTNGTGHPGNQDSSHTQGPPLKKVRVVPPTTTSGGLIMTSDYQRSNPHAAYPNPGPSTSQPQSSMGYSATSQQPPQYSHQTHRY

[11] = Clearance in male Sprague-Dawley rat at 5 mg/kg, iv measured for 24 hrs by LC-MS/MS analysis; assay type: ADME, organism-based; conditions: in vivo; method in brief: as §1
[12] = molecular target: Serine/threonine-protein kinase WNK2 (Homo sapiens) (UniProt Q9Y3S1); assay: Inhibition of WNK2 (unknown origin) assessed as remaining activity at 1 uM by Kinome scan method relative to control
Serine/threonine-protein kinase WNK2 (Homo sapiens), sequence (Q9Y3S1 whole entry): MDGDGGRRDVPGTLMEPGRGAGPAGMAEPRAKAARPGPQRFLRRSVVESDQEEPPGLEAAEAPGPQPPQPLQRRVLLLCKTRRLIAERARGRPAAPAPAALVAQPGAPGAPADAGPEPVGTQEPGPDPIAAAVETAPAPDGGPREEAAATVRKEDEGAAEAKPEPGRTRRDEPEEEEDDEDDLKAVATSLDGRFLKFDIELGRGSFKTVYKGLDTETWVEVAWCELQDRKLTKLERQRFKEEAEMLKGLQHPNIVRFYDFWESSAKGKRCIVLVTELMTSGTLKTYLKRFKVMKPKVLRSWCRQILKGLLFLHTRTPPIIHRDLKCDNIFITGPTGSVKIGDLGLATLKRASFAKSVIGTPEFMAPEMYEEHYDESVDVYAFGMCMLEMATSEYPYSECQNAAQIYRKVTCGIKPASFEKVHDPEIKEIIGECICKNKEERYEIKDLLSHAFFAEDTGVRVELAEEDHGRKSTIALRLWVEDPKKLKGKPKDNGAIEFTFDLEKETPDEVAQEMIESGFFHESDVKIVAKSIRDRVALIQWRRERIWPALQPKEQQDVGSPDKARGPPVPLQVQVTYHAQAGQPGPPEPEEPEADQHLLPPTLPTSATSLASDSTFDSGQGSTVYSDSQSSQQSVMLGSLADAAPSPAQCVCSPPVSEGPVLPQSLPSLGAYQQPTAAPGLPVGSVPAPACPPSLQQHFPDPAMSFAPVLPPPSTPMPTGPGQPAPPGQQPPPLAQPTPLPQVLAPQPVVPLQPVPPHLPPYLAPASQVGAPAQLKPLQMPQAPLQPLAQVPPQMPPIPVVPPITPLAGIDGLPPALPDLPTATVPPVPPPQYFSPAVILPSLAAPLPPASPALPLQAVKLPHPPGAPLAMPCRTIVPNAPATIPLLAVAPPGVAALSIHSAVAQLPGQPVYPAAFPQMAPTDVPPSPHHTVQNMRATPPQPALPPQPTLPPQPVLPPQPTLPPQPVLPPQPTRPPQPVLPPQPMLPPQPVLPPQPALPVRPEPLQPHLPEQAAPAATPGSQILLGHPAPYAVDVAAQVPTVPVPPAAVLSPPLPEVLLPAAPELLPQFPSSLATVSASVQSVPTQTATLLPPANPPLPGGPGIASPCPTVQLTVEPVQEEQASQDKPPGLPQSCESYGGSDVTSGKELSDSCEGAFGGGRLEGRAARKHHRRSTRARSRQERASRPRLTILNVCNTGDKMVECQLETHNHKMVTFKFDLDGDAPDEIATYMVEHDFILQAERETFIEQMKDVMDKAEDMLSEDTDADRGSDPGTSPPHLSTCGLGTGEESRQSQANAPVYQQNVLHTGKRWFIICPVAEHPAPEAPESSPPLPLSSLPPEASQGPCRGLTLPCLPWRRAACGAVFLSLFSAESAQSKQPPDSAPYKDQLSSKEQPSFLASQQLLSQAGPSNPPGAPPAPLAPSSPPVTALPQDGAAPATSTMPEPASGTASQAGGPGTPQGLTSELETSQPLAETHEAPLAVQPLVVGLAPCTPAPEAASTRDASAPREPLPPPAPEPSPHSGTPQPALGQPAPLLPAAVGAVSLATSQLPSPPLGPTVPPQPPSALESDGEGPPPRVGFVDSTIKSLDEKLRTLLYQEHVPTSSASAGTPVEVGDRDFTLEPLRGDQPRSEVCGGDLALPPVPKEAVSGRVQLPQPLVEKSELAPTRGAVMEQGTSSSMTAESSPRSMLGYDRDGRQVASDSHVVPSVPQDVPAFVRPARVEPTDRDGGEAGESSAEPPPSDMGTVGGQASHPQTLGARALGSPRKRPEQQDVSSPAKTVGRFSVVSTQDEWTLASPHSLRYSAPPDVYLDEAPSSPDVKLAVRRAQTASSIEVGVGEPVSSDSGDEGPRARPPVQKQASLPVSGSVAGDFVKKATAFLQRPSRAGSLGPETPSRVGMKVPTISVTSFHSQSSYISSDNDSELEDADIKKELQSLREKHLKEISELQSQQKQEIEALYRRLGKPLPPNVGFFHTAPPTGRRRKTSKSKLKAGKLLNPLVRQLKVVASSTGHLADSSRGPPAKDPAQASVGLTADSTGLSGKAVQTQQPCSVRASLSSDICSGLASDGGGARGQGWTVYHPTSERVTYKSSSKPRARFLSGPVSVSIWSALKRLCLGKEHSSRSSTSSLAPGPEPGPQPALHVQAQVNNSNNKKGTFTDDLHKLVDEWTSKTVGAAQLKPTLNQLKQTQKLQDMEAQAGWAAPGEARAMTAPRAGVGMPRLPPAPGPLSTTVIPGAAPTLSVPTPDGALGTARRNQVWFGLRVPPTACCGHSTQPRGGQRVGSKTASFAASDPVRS

[13] = molecular target: Serine/threonine-protein kinase MRCK alpha (Homo sapiens) (UniProt Q5VT25); assay: Inhibition of MRCKA (unknown origin) assessed as remaining activity at 1 uM by Kinome scan method relative to control
[14] = system: Serine/threonine-protein kinase B-raf (Homo sapiens), P15056 [V600E]; assay: Inhibition of BRAF V600E mutant (unknown origin) assessed as remaining activity at 1 uM by Kinome scan method relative to control
Method in brief: (§3)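 Active-site-dependent competition-binding (KINOMEscan) panel of 468 kinases, test compound at 1 μM (from a 10 mM DMSO stock). Read-out is ctrl% = (test signal − positive control signal)/(negative control signal − positive control signal) × 100. DMSO is the negative control (100%) and a control compound is the positive control (0%). Lower ctrl% means tighter binding.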

[15] = molecular target: Tyrosine-protein kinase JAK1 (Homo sapiens, UniProt P23458); assay: Inhibition of JAK1 JH2 domain (unknown origin) assessed as remaining activity at 1 uM by Kinome scan method relative to control
[16] = molecular target: Receptor-interacting serine/threonine-protein kinase 4 (Homo sapiens) (UniProt P57078); assay: Inhibition of RIPK4 (unknown origin) assessed as remaining activity at 1 uM by Kinome scan method relative to control
[17] = molecular target: 5'-AMP-activated protein kinase catalytic subunit alpha-1 (Homo sapiens) (UniProt Q13131); assay: Inhibition of AMPK-alpha1 (unknown origin) assessed as remaining activity at 1 uM by Kinome scan method relative to control; method in brief: as §3
Mus musculus = assay: Protection against APAP induced liver injury in mouse assessed as continual expansion of centrilobular necrotic lesions at 1 mg/kg, ip administered at 1.5 hrs by TUNEL staining; assay type: functional, organism-based
[18] = molecular target: Mitogen-activated protein kinase 6 (Homo sapiens) (UniProt Q16659); assay: Inhibition of ERK3 (unknown origin) assessed as remaining activity at 1 uM by Kinome scan method relative to control
[19] = molecular target: Serine/threonine-protein kinase NIM1 (Homo sapiens) (UniProt Q8IY84); assay: Inhibition of NIM1 (unknown origin) assessed as remaining activity at 1 uM by Kinome scan method relative to control
Serine/threonine-protein kinase NIM1 (Homo sapiens), sequence (Q8IY84 whole entry): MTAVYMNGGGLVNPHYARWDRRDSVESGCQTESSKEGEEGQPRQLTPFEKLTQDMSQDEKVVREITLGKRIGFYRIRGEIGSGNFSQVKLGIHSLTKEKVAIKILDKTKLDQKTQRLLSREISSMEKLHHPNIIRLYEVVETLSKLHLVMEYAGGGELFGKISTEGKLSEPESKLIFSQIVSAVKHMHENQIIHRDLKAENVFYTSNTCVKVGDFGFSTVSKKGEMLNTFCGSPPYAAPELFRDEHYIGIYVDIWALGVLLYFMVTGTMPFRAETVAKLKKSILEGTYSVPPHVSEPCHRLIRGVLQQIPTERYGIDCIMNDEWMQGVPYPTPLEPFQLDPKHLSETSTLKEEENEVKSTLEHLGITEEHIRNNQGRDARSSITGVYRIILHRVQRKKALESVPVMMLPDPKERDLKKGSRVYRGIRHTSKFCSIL

[20] = Acute toxicity in wild-type mouse assessed as cell proliferation in liver at 3 mg/kg,ip administrated daily for 7 days by Ki67 staining; assay type: organism-based; conditions: in vivo, 168 h, time 7 day
Method in brief: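 Wild-type mice received vehicle or 3 mg/kg i.p. daily for 7 days. Ki67 staining of sections from various tissues with quantification of positive cells, n = 6; means ± SD, Student's t test. Daily weights, physical activity and serum chemistry were also monitored.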

[21] = molecular target: Ephrin type-A receptor 4 (Homo sapiens) (UniProt P54764); assay: Inhibition of EPHA4 (unknown origin) assessed as remaining activity at 1 uM by Kinome scan method relative to control

For `CN1C(=O)c2sccc2N(C)c2nc(Nc3ccc(S(N)(=O)=O)cc3)ncc21`, which Vd [1] is on record?
Its Vd is 7.1 L/kg.

What about the Activity [2] of the same compound?
Its Activity is 100%.

What about the Activity [3] of the same compound?
The Activity was 91%.

And the Activity [4]?
Its Activity is 27%.

What about the Activity [5] of the same compound?
Its Activity is 98%.

And the IC50 [6]?
The IC50 was 38.1 nM.

What about the Activity [7] of the same compound?
The Activity was 81%.

And the Activity [8]?
The Activity was 97%.

And the Activity [9]?
The Activity was 89%.

What about the Activity [10] of the same compound?
The Activity was 94%.

What about the clearance [11] of the same compound?
The clearance was 65.8 mL/min/kg.

And the Activity [12]?
Its Activity is 78%.

And the Activity [13]?
Its Activity is 76%.

What about the Activity [14] of the same compound?
Its Activity is 100%.

And the Activity [15]?
The Activity was 4.3%.

And the Activity [16]?
The Activity was 9.5%.

And the Activity [17]?
The Activity was 100%.

And the Activity (Mus musculus)?
The Activity was “Active”.

And the Activity [18]?
Its Activity is 100%.

And the Activity [19]?
The Activity was 61%.

And the Activity [20]?
The Activity was “Non-Toxic”.

What about the Activity [21] of the same compound?
Its Activity is 100%.
